Data on 167 variants can be found in the RNAGym collection of RNA variant scans (doi:10.1126/science.aae0568).

The labels stand for the following.
B1: tRNA (parent)
chain: GUUCCGUUGGCGUAAUGGUAACGCGUCUCCCUCCUAAGGAGAAGACUGCGGGUUCGAGUCCCGUACGGAACG

Fewer inactive variants are shown than the library holds. Bounds are passed on as bounds.

Variants of B1 are the subject of the series. Nature of the series: yeast fitness relative to wild type (ratio to wild type); higher = fitter; tRNA-Arg(CCU), competitive growth, 37 C, YPD. The method, boiled down:
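A pool of Saccharomyces cerevisiae strains, each with a tRNA-Arg(CCU) gene variant at the native genomic locus, was competed in YPD at 37°C for 24 hours across six parallel replicates. The variants had been chemically synthesised at a 3% per-site mutation rate over 69 sites, and gene amplicons before and after competition were read by 100-nucleotide paired-end sequencing. Darwinian fitness relative to wild type rested on changes in genotype frequencies. Genotypes required ≥ 100 starting reads, and estimates < 0.5 were set to 0.5.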
For G18A C30G G41C, the yeast fitness was not above 0.5.

In the case of C62U C66G, the yeast fitness was determined as 0.731.

Consider G25A C61U G63C, for which the yeast fitness is 0.528.

Turning to C4A C29G C33G A43U, the yeast fitness was not above 0.5.

Consider C4U C27G A65U, for which the yeast fitness was not above 0.5.

As for G10A G41A C49U U53A C66G, the yeast fitness amounted to 0.537.

With C29U C46G G56A C60A C62G C66A, the yeast fitness came out at 0.543.

As to A21G C22A C49A G56C, the yeast fitness is not above 0.5.

Turning to C29G A37C G63A A65G, the yeast fitness is not above 0.5.

For the variant A15G U19G, the yeast fitness is 0.985.

As to C11A C49A C66U, the yeast fitness is not above 0.5.

Consider C4U G48C G67U A69C, for which the yeast fitness is not above 0.5.

For the variant C30A G44C U59A, the yeast fitness was not above 0.5.

For A14C U26C U54C C55G C61A, the yeast fitness is not above 0.5.

On to G6A A57C A65C, for which the yeast fitness is 0.541.

Take U8A U13A A14C U16C: the yeast fitness was not above 0.5.

U7G G9A A43C: the yeast fitness came to 0.515.

Take A15U C24U A43C: the yeast fitness was 0.573.

U3A C5G U13G G39C A70C: the yeast fitness was not above 0.5.

With C4G U7C A45U G48C, the yeast fitness was not above 0.5.

Turning to A15C C29G G44C A45U U47A, the yeast fitness was not above 0.5.

On to G6A U54A, for which the yeast fitness amounted to 0.674.

As for U8A A14C C31A G41C C49A G56A A70C, the yeast fitness is 0.533.

Take C5A A14G U26A A37U G41A C62U: the yeast fitness was not above 0.5.

Turning to C24U C31U C49U A70C, the yeast fitness is 0.643.

Take U35C G51U: the yeast fitness is 0.527.

For the variant C4G A40C G68C, the yeast fitness is not above 0.5.

As for A15C U16C G17C C49G, the yeast fitness is not above 0.5.

As for U8G, the yeast fitness turned out to be 0.711.

As for A37C C49G A57C, the yeast fitness is not above 0.5.

With A20U A37C A43U, the yeast fitness was 0.59.

For the variant G48C G67U, the yeast fitness is 0.811.

Take C4A G9C C11G G44A C60U G67C: the yeast fitness was not above 0.5.

Consider C34G A57U, for which the yeast fitness came out at 0.523.

Turning to C11A U16C G18C A36G G56C, the yeast fitness was not above 0.5.

With U7G U8G C31U U35A U47C, the yeast fitness is not above 0.5.

G9A A42G C62A: the yeast fitness is not above 0.5.

For A21G G50C G52C, the yeast fitness is not above 0.5.

As to U8A A14U A15G U32C A57U, the yeast fitness stood at 0.599.

Consider G9C A20G A42U G44C G50C, for which the yeast fitness is not above 0.5.

For U7G C49U A65G, the yeast fitness worked out at 0.83.

On to G10C U19A C31G C34A A42G, for which the yeast fitness is not above 0.5.

With C5A C34U U35A C49A U54A, the yeast fitness was determined as 0.661.

For C34U A40C G68C, the yeast fitness is not above 0.5.

For G6A C24U U32G A40U U64G, the yeast fitness is not above 0.5.

As to U35C G58A C60U, the yeast fitness was not above 0.5.

Take U3C C55U G58A: the yeast fitness was found to be 0.508.

As for U3A G12C G52A A65U, the yeast fitness is not above 0.5.

Regarding U8A A14G C24G A65C, the yeast fitness is not above 0.5.

For the variant C11U A20C C29G A42G G56C G58A, the yeast fitness was not above 0.5.

As to C22A C24A U26C C66U, the yeast fitness was not above 0.5.

As to G6C G12A G58C, the yeast fitness turned out to be 0.964.

On to U7G C27G A40U G58C, for which the yeast fitness was not above 0.5.

As for A21G C22A C62U C66A, the yeast fitness was not above 0.5.

On to G6A C24U A37U A40U, for which the yeast fitness is not above 0.5.

Regarding G12C A20C C31G C66A, the yeast fitness was not above 0.5.

In the case of A36G A70G, the yeast fitness was determined as 0.914.

Regarding G12A C27G G50A, the yeast fitness was not above 0.5.

On to C34G G41A A42C G67C, for which the yeast fitness was determined as 0.597.

For the variant U7G A37U, the yeast fitness turned out to be 0.72.

Regarding A20G C24A C27A A69C, the yeast fitness was 0.591.

In the case of C11A A15U A20C C34G C66U, the yeast fitness is not above 0.5.

Regarding C22U U54C G67A, the yeast fitness is not above 0.5.

With U8C U19A A40C G44C G48C U53G, the yeast fitness was not above 0.5.

For U28C C61G, the yeast fitness is 0.583.

As for C5U U19G A37G C66U A69U, the yeast fitness was determined as 0.547.

Take C27G: the yeast fitness amounted to 0.644.

On to C22G A36G A37C C46A C49G, for which the yeast fitness is not above 0.5.

Take U2G C30U G58C G63C: the yeast fitness came to 0.618.

In the case of C11A C49U G68A, the yeast fitness is not above 0.5.

On to C31U G39C G52C, for which the yeast fitness is not above 0.5.

On to U7C U16A U28A, for which the yeast fitness was not above 0.5.

Regarding A42C G68U, the yeast fitness was 0.873.

With C22G C46A C49U G68A, the yeast fitness was not above 0.5.

Take U8C G25C G38A G58A C60U C62U: the yeast fitness is not above 0.5.

U7A A45C U47C C55U A65C A69C: the yeast fitness is not above 0.5.

On to C22U C34A, for which the yeast fitness came out at 0.641.

In the case of G10C C29U C31U A65U, the yeast fitness was not above 0.5.

Consider G25A C34A, for which the yeast fitness is 0.77.

For the variant U2A C4A C46G G52A, the yeast fitness was not above 0.5.

Consider G25C C30U A70C, for which the yeast fitness is 0.596.

On to C11A U13A, for which the yeast fitness came to 0.603.

As for U7G C11G C34U G41A C49U, the yeast fitness was not above 0.5.

In the case of C30U C46U G50A A69G, the yeast fitness came out at 0.605.

Turning to C29U G67C, the yeast fitness was 0.848.

On to A20U A70C, for which the yeast fitness came to 0.977.

On to C4U C31U A43U G48A U53A, for which the yeast fitness is not above 0.5.

Regarding U2C U3A A14C C30U A40U C49U, the yeast fitness was not above 0.5.

With C24G C33U C61A A69U, the yeast fitness is not above 0.5.

As to G9C C55A C61U, the yeast fitness is not above 0.5.

C22G A45C A57U C62A: the yeast fitness was determined as 0.716.

On to A21C A42G A69C A70G, for which the yeast fitness is 0.543.

In the case of C5U A42U C55U A69C, the yeast fitness is not above 0.5.

Turning to U3A A14C, the yeast fitness is 0.567.

For the variant U8A U19G C22U G58A, the yeast fitness came to 0.568.

For the variant U7G C27A A36C A42U U64G A70U, the yeast fitness is not above 0.5.

G17C A20C C34A U47A A57U: the yeast fitness was not above 0.5.

In the case of A14C A36U C60U A69U, the yeast fitness was not above 0.5.

Turning to A14C G56C, the yeast fitness turned out to be 0.567.

Consider A20C C22U U47A C62U, for which the yeast fitness is 0.643.

With C27U A37G G38C A43C C62G, the yeast fitness is 0.508.

Consider U8C U16A A21U C24G G48C, for which the yeast fitness is not above 0.5.

With U13C C27U C31A U35C C55G C66U A70C, the yeast fitness was not above 0.5.

As for U53C C60G, the yeast fitness came out at 0.784.

Take G18A C62G G68C: the yeast fitness was not above 0.5.

Consider U16C C34G G44A A65U, for which the yeast fitness was not above 0.5.

As for C60A U64C, the yeast fitness came out at 0.718.

Consider C34U C46G G58C C60U C66G, for which the yeast fitness is not above 0.5.

On to C22A C24G A36G G39C C55U, for which the yeast fitness is not above 0.5.

With C11G U16G U35A G41C, the yeast fitness is not above 0.5.

For C5A A45U C49U, the yeast fitness is 0.64.

As to C4G U35C C55A A69U, the yeast fitness is not above 0.5.

For the variant U2G C33G C62U A65U, the yeast fitness is not above 0.5.

For G18A C33U C46G, the yeast fitness turned out to be 0.634.

Turning to C4G U32A, the yeast fitness was 0.864.

As to C30G C34U A36U A65U, the yeast fitness is 0.612.

As to U19C U28C G68C, the yeast fitness was determined as 0.67.

U19A C27U: the yeast fitness was determined as 1.02.

Regarding C5U C31A G56A, the yeast fitness amounted to 0.562.

In the case of C46A U64A A65C, the yeast fitness is 0.978.

On to G12C G41C C66U, for which the yeast fitness was 0.551.

For the variant C24G U26A U35A C55U A65G A69C, the yeast fitness is not above 0.5.

On to C4U G38A, for which the yeast fitness turned out to be 0.919.

U16G A20C G41A C55U: the yeast fitness is not above 0.5.

With C24U C27U C29G G38C A42C, the yeast fitness stood at 0.577.

A21G U35C A65U: the yeast fitness is not above 0.5.

Regarding U19A C30G A36G C61G, the yeast fitness is not above 0.5.

Consider C4A G9C C30A G39A G58A, for which the yeast fitness is not above 0.5.

As to C24A C30U A65G C66U, the yeast fitness is not above 0.5.

As for U7C A14C G18A A43C A57U G63A, the yeast fitness is not above 0.5.

For G9A C34A, the yeast fitness stood at 0.704.

As to U16A A20U U35C G39C A42C G48A, the yeast fitness is not above 0.5.

Regarding G38C A65U C66U, the yeast fitness is 0.657.

Consider C11U U19G A65C, for which the yeast fitness came to 0.696.

U2G C62G A69C: the yeast fitness is not above 0.5.

Consider C5U U47G G50C, for which the yeast fitness is 0.575.

For the variant C4A C27G C29G G68U, the yeast fitness is not above 0.5.

For G10A C24A G44A, the yeast fitness stood at 0.553.

For C11G C62A A70C, the yeast fitness amounted to 0.563.

Consider C4U C31U C61G, for which the yeast fitness turned out to be 0.58.

Take G9C C22G C61A G63A: the yeast fitness was not above 0.5.

Regarding C5A G10C U26C G52C, the yeast fitness is not above 0.5.

In the case of U3G U53G, the yeast fitness is 0.587.

Consider C5A G38U C55A, for which the yeast fitness was not above 0.5.

On to U3C A40U C49A A70U, for which the yeast fitness is not above 0.5.

As to C5U A15U U16A C29U C55U, the yeast fitness is not above 0.5.

For G9C A70G, the yeast fitness worked out at 0.615.

With C27G G63A, the yeast fitness worked out at 0.665.

For C4A C11U A37C, the yeast fitness worked out at 0.537.

As for C31U U53A U59A, the yeast fitness was not above 0.5.

Turning to U7A A20C U26A, the yeast fitness is not above 0.5.

Consider C22G U64C G68C, for which the yeast fitness was 0.623.

Turning to C5U A45U C62G G63A, the yeast fitness was not above 0.5.

Consider C5U C34G, for which the yeast fitness amounted to 0.788.

For the variant C22U, the yeast fitness came out at 0.908.

Take C24G C33U A70G: the yeast fitness was not above 0.5.

Consider C11A A37C A45G, for which the yeast fitness was not above 0.5.

Regarding C34U G52C A70U, the yeast fitness was not above 0.5.

On to C30A G56U, for which the yeast fitness stood at 0.831.

Take U8A G18A: the yeast fitness was 0.578.

For U7C G67A, the yeast fitness was found to be 0.863.

As for U16C A42G, the yeast fitness came out at 0.904.

On to G17A C22U U28C U54G A57C C62U, for which the yeast fitness is 0.535.

As for U2A C5U G6A G39C C60A, the yeast fitness was not above 0.5.

Turning to U16A C33A C34A C62A, the yeast fitness was not above 0.5.

For the variant C22A C24G A36C C66U, the yeast fitness worked out at 0.692.

Take A15U A36U G41A: the yeast fitness was not above 0.5.
